Most compounds without a hit are left out; they make up all but 1.4% or so of the library.
thrombin 1536 – blocks human thrombin protease activity; alpha-thrombin, Boc-VPR-AMC fluorogenic substrate cleavage; inhibition, % at 5 µM; P00734; AID 1046; actives 0.26% (n = 220,000);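 active = inhibition at or above 40%; inactive = inhibition below 40%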;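 also: 0% = enzyme with no compound and 100% = wells without enzyme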
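Material: human alpha-thrombin protein; Also added: Boc-VPR-AMC substrate, 15 µM final; Timing: enzyme reaction carried out at room temperature; Signal: fluorescence, ex 355 nm, em 460 nm; Measure: % inhibition of thrombin; Controls: enzyme without compound as high, wells lacking enzyme as low.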
hK5 inh – inhibitors of human kallikrein 5; recombinant hK5, fluorogenic AMC substrate cleavage; inhibition, % at 5 µM; actives 0.59% (n = 210,000); AID 873;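 active = inhibition of 40% or more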;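 also: 0% = enzyme controls without compound and 100% = no-enzyme blanks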
m-calpain inh – calpain II (pig) inhibition; purified calpain II, fluorogenic peptide substrate, 30 min; inhibition, % at 16 µM; actives 0.37% (n = 220,000); AID 1236;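 active = inhibition above about 50%, limit read from the data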
FXIa inh – blocks human coagulation factor XIa protease activity | actives 0.14% (n = 220,000) | inhibition, % at 5 µM | P03951 | purified FXIa, Boc-Glu-Ala-Arg-AMC fluorogenic substrate;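 active = inhibition of at least 40%; inactive = inhibition below 40%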;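 also: fluorescence of freed AMC excited at 355 nm; 0% = enzyme without compound and 100% = no enzyme blank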
FXIIa inh – inhibitors of human coagulation factor XIIa. P00748. purified FXIIa, Boc-QGR-AMC fluorogenic substrate, 2 h. inhibition, % at 5 µM. actives 0.3% (n = 220,000). AID 800; in the data active = inhibition above about 40%;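 also: 0% = enzyme with no compound and 100% = blank without enzyme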
Furin inhibitor – blocks human furin protease activity; P09958; purified furin, fluorogenic substrate cleavage; inhibition, % at 20 µM or 30 µM; actives 0.061% (n = 220,000); AID 463115; in the data active = inhibition above about 25%
Target sequence (P09958 108-714 limits assumed): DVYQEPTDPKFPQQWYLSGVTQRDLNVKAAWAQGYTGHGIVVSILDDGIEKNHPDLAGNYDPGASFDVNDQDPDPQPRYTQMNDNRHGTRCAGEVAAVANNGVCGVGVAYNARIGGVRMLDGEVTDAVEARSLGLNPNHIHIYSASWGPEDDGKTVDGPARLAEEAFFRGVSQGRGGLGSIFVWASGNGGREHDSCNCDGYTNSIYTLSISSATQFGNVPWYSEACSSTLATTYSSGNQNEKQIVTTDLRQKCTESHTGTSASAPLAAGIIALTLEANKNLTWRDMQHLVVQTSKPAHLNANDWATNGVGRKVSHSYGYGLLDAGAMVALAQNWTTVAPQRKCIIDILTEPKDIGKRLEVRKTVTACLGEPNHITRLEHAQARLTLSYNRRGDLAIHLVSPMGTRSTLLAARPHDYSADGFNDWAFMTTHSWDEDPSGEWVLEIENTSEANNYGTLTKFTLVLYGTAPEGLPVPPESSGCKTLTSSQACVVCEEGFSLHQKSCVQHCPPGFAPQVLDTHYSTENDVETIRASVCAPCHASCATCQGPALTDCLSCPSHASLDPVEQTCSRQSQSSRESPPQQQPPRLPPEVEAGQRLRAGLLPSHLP
An asterisk follows results filed as active; i = inactive; . = no result shown.

SMILES	thrombin 1536	hK5 inh	m-calpain inh	FXIa inh	FXIIa inh	Furin inhibitor
O=C(CSc1nnc(-c2ccccc2)c(-c2ccccc2)n1)Nc1ccc(Br)cn1	62*	2	-1	23	28	-8
CSc1nc2cc(Oc3cccc(Cl)c3Cl)c(Cl)cc2[nH]1	.	.	61*	.	.	.
COc1ccc(N2CCN(C(=O)CSc3ncnc4c3cnn4-c3ccccc3C)CC2)cc1	11	33	5	2	0	-4
COc1cc(/C=c2\s/c(=C\C(=O)C(C)(C)C)[nH]c2=O)cc(OC)c1OC	34	47*	-9	35	29	3
CC(C)N(Cc1ccccc1)C(=S)NC1CCCCC1	3	21	31	42*	102*	-2
CCOC(=O)C(C(=O)OCC)C(C)(C)/C(C)=N\Nc1ccc([N+](=O)[O-])cc1[N+](=O)[O-]	-3	-9	6	13	18	-9
O=c1oc(-c2ccccc2NS(=O)(=O)c2ccc3ccccc3c2)nc2ccccc12	28	59*	-39	14	11	2
CCOC(=O)CCCNC(=O)CCNC(=O)c1ccc(OC(C)C)cc1	22	40*	12	13	16	-9
CCOC(=O)c1cc2c(=O)n3cccc(C)c3nc2n(Cc2cccnc2)c1=N	.	.	.	.	.	-36
CC(=O)Nc1ccc(NS(=O)(=O)c2ccc(C)cc2)cc1[N+](=O)[O-]	-5	47*	6	-13	4	12
COc1cc(OC)cc(C(=O)Nc2cccc(C(C)=O)c2)c1	-7	3	30	3	9	-16
Cc1c(C(=O)NCCCN2CCOCC2)sc2nc(-c3ccc(F)cc3)cn12	-7	1	10	-12	-7	-7
CCc1ccc2nc(NC(=O)Cn3cnc4ccccc4c3=O)sc2c1	6	8	72*	-3	11	-16
Cc1cccc(NC(=S)N(CCN2CCOCC2)Cc2ccccc2F)c1	-8	-5	-9	-2	-8	-27
CCOC(=O)c1cnc2ccc(C(=O)OC)cc2c1NCCc1ccc(OC)c(OC)c1	-3	-21	-152	9	13	-22
COc1ccc(NC(C)=O)cc1S(=O)(=O)N1CCc2ccccc21	-5	-2	-15	-6	3	4
CC1CC(=O)Nc2ccccc2N1C(=O)Nc1ccc(F)cc1F (centres undefined)	-1	0	-18	2	8	-16
COC(=O)CC1C(=O)NCCN1C(=S)Nc1cccc(C)c1 (centres undefined)	-3	-21	11	35	45*	-2
CC(C)(C)c1ccc(OCC(=O)N2CCCCCC2)c(Br)c1	-1	-4	38	-2	3	-7
Cc1ccccc1NC(=O)c1ccc(N/N=C/c2ccccc2O)c([N+](=O)[O-])c1	1	-1	55*	-5	13	-4
O=C(N/N=C/C=C/c1ccc(Br)cc1)C(O)c1ccccc1 (centres undefined)	-2	-8	-1	10	5	-21
O=C(O)CN1C(=O)/C(=C/c2ccc(N3CCCCC3)o2)SC1=S	8	45*	19	23	72*	1
Cc1ccc(S(=O)(=O)N2CCC(=O)N(C(COCc3cccc(C)c3)Cc3ccccc3)CC2)cc1 (centres undefined)	3	-1	7	7	14	-2
O=C(CCOc1ccccc1)Nc1ccc(S(=O)(=O)N2CCCC2)cc1	-2	-13	57*	7	8	-2
O=C(COc1ccc([N+](=O)[O-])cc1)NN=C1CCCC1	29	55*	7	5	-6	-14
COc1ccc(N(CC(O)CN2C(=O)NC(C)(C)C2=O)S(=O)(=O)c2ccc(C)cc2)cc1 (centres undefined)	-5	-14	-11	2	-8	-18
CCCN(C#N)c1nc(NCC)nc(NC(C)C)n1	-3	-16	52*	-22	-4	-17
COC(=O)c1[nH]c2cccc(OC)c2c1NC(=O)CN1CCN(c2cccc(OC)c2)C(C)C1 (centres undefined)	3	125*	-189	-4	-1	-18
COc1ccc(C(=O)c2coc3ccc(O)c(CN4CCCCC4)c23)cc1	13	48*	12	4	10	-23

Screens: PubChem BioAssay, several laboratories
